Test results taken from article PMC3572549 (Bioorganic & medicinal chemistry, 2012).

How the values were obtained:
[1] = tested on: cellular microtubules in A-10 cells; test: Loss of cellular; assay type: cell-based, rat; conditions: for Effect on cellular microtubules (in words): concentrations as high as 10 or 40 µM
How it was run: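 Rat aortic smooth muscle A-10 cells were exposed to DMSO vehicle or test compound for 18 h, fixed in cold methanol, and stained for β-tubulin by indirect immunofluorescence. […] It is reported as mean ±SD of 3–4 independent experiments.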

mitotic spindles = test: Formation of aberrant mitotic spindles; assay type: cell-based; conditions: data not shown
MDA-MB-435 cells = test: Cell cycle distribution by flow cytometry; assay type: cell-based, human; conditions: 44.1 nM or 73.5 nM, 18 h
[2] = tested on: purified porcine brain tubulin; test: Preliminary study of inhibition of tubulin polymerization; assay type: biochemical; conditions: porcine brain tubulin 2.5 mg/mL, absorbance at 340 nm, 37 °C
How it was run: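 Porcine brain tubulin (2.5 mg/mL) was incubated with test compound, colchicine or DMSO vehicle. Polymerization was followed turbidimetrically as absorbance at 340 nm at 37 °C.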

Water solubility = assay type: physicochemical

COc1ccc(Nc2nc(N)nc3[nH]c4ccccc4c23)cc1 [Compound 4, N^4-(4-Methoxyphenyl)-9H-pyrimido[4,5-b]indole-2,4-diamine]
Effect on cellular microtubules (in words) [1]: inactive

COc1ccc(N(C)c2nc(N)nc3[nH]c4ccccc4c23)cc1 [Compound 6, N^4-(4-Methoxyphenyl)-N^4-methyl-9H-pyrimido[4,5-b]indole-2,4-diamine]
Effect on mitotic spindles (mitotic spindles): caused the formation of aberrant mitotic spindles | Effect on cell cycle distribution (MDA-MB-435 cells): accumulation of cells in the G2/M phase of the cell cycle | Effect on interphase microtubule network (immunofluorescence) ([1]; 500 nM 6, 18 h incubation): extensive loss of the interphase microtubule network | Effect on cellular microtubules (in words) [1]: active | Inhibition of tubulin assembly (initial study, in words) [2]: potent inhibitor of tubulin assembly

COc1ccc(N(C)c2nc(N)nc3[nH]c4ccccc4c23)cc1.Cl [Compound 6·HCl, 4-((4-Methoxyphenyl)(methyl)amino)-9H-pyrimido[4,5-b]indol-2-aminium chloride]
Solubility in water (Water solubility): freely soluble in water

COc1ccc(N(C)c2nc(NC(=O)C(C)(C)C)nc3[nH]c4ccccc4c23)cc1 [Compound 7, N-{4-[(4-Methoxyphenyl)(methyl)amino]-9H-pyrimido[4,5-b]indol-2-yl}-2,2-dimethylpropanamide]
Effect on cellular microtubules (in words) [1]: inactive

COc1cccc(N(C)c2nc(N)nc3[nH]c4ccccc4c23)c1 [Compound 10, N^4-(3-Methoxyphenyl)-N^4-methyl-9H-pyrimido[4,5-b]indole-2,4-diamine]
Effect on cellular microtubules (in words) [1]: inactive

COc1cc(Nc2nc(N)nc3[nH]c4ccccc4c23)cc(OC)c1OC [Compound 12, N^4-(3,4,5-Trimethoxyphenyl)-9H-pyrimido[4,5-b]indole-2,4-diamine]
Effect on cellular microtubules (in words) [1]: inactive

Cc1ccc(N(C)c2nc(N)nc3[nH]c4ccccc4c23)cc1 [Compound 13, N^4-Methyl-N^4-(4-methylphenyl)-9H-pyrimido[4,5-b]indole-2,4-diamine]
Effect on cellular microtubules (in words) [1]: inactive

CCN(c1ccc(OC)cc1)c1nc(N)nc2[nH]c3ccccc3c12 [Compound 14, N^4-Ethyl-N^4-(4-methoxyphenyl)-9H-pyrimido[4,5-b]indole-2,4-diamine]
Effect on mitotic spindles (mitotic spindles): caused the formation of aberrant mitotic spindles | Effect on cellular microtubules (in words) [1]: active

CCOc1ccc(N(C)c2nc(N)nc3[nH]c4ccccc4c23)cc1 [Compound 15, N^4-(4-Ethoxyphenyl)-N^4-methyl-9H-pyrimido[4,5-b]indole-2,4-diamine]
Effect on mitotic spindles (mitotic spindles): caused the formation of aberrant mitotic spindles | Effect on cellular microtubules (in words) [1]: active
